Screening results from PubChem.
An excerpt weighted towards active compounds, which were near 6.7% of everything screened.
NR3A LBD binder: modulators (binders) of human NR3A ligand-binding domain; NR3A LBD differential scanning fluorimetry, Tm shift; 0% = protein alone, 100% = glycine-bound protein; Tm shift relative to glycine control, % at 25 µM; actives 2.5% (n = 340,000); AID 1259313;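 active = melting temperature shift of at least 10% of the positive control shift, at one fixed dose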
PREPL inhibitor: inhibits the human prolyl oligopeptidase-like enzyme; Q4J6C6; recombinant PREPL, fluorescence polarization activity-based probe; inhibition, % at 5.96 µM; actives 0.68% (n = 320,000); AID 2751; in the data active = inhibition above about 43%;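 also: 0% = enzyme with DMSO and 100% = wells lacking enzyme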
Target sequence (Q4J6C6 whole entry, looked up): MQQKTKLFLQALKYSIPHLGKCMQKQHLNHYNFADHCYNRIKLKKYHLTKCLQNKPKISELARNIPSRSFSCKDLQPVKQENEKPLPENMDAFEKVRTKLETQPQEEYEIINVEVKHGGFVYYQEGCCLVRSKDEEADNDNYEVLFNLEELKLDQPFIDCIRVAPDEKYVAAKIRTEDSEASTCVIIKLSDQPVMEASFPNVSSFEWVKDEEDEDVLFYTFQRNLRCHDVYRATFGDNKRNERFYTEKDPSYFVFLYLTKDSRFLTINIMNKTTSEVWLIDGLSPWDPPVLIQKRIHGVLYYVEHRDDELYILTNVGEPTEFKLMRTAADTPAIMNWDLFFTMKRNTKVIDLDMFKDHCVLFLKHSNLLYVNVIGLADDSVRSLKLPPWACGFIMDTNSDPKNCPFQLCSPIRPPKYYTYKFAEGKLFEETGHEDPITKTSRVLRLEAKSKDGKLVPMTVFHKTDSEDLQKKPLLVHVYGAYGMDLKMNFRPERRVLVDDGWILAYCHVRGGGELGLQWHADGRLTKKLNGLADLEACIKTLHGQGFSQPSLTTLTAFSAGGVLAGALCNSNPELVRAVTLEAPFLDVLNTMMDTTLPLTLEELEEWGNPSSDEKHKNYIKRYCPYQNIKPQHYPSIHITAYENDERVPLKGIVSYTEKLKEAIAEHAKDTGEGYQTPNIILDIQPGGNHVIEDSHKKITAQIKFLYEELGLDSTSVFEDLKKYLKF
CHOP inhibitor: CHOP inhibition in unfolded protein response; actives 3.8% (n = 220,000); CHO-K1 CHOP-promoter luciferase, tunicamycin-induced, 15-18 h; inhibition, % at 10 µM;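 active = compounds that reduced the stress-induced luciferase reporter signal by more than about 70% of percent inhibition, limit read from the data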;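 also: 0% = tunicamycin plus vehicle and 100% = wells without tunicamycin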
T cruzi repl: T. cruzi replication inhibition. T. cruzi beta-gal in NIH3T3, luminescence, 90 h. inhibition, % (no concentration beside the values). actives 1.4% (n = 300,000);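 active = mean inhibition across valid replicates above about 55%, limit read from the data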;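 also: signal also drops with host cell toxicity which is not excluded here; 0% = plate median of DMSO wells and 100% = zero luminescence signal; higher percent means less beta-gal luminescence so fewer parasites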
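Assay system: NIH/3T3 fibroblasts plus reporter T. cruzi. Amount: NIH/3T3 cells, 5,000 per well. Buffer or medium: DMEM, 2% fetal bovine serum. Doses: compound pinned at 50 nL/well, DMSO. Schedule: ≥90 h infection period, 3 h prior cell attachment. Signal: luminescent β-galactosidase signal after 60 min lysis. Read-out: parasite load inhibition, %.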
Beta apoptosis: beta cell apoptosis inhibition; INS-1E cytokine-induced death, ATP luminescence, 48 h; percent of positive-control rescue, neutral wells zero; protection from apoptosis, % (no concentration beside the values); actives 0.8% (n = 300,000); AID 435005;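 active = Every replicate reaches about 75%, or at least half do and their mean reaches it too, limit read from the data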;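 also: 0% = cytokine-treated negative control wells and 100% = positive control rescue; higher means more ATP so stronger rescue from cytokine killing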
CSC inhib: cancer stem cell inhibition; actives 1.1% (n = 300,000); AID 2717; inhibition, % at 7.5 µM; cancer stem cell-like cells viability, luminescence; in the data active = inhibition above about 75%; tested in HMLE shEcad cells
CHOP confirm: confirmation of CHOP induction inhibitors | shares compounds with CHOP inhibitor | CHO-CHOP promoter luciferase reporter, tunicamycin-induced, luminescence | inhibition, % at 10 µM | actives 45% (n = 2,100) | AID 504437;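 active = mean of three repeat readings of reporter signal inhibition above a set limit, cut at about 70% in these data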;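 also: 0% = tunicamycin plus vehicle and 100% = wells lacking tunicamycin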
Active calls of the source: *.

How did O=[N+]([O-])/C=C/c1cn(Cc2ccc(Cl)cc2)c2ccccc12 do in these assays?
NR3A LBD binder: -5; PREPL inhibitor: -14; CHOP inhibitor: 100*; T cruzi repl: 1; Beta apoptosis: 0; CSC inhib: 99*; CHOP confirm: -25

How did Cc1ccc(NC(=O)Cn2c(O)c(N=NC(=O)c3cc4ccccc4cc3O)c3ccccc32)cc1 do in these assays?
NR3A LBD binder: 6; PREPL inhibitor: -11; CHOP inhibitor: 97*; Beta apoptosis: 102*; CSC inhib: 99*; CHOP confirm: -21

What do the screens show for `Cc1c(-c2ccccc2)[n+](=O)c(-c2ccc(Cl)cc2)c(C)n1[O-]`?
NR3A LBD binder: 0; PREPL inhibitor: 9; CHOP inhibitor: 12; T cruzi repl: 2; Beta apoptosis: -4; CSC inhib: -11

Results for CN1CC(c2ccccc2Cl)C2(COc3ccccc3C2=O)C12C(=O)Nc1ccccc12 (centres undefined) ?
NR3A LBD binder: -14; PREPL inhibitor: -9; CHOP inhibitor: 68; T cruzi repl: 32; Beta apoptosis: -8; CSC inhib: 41

How did Cc1n[nH]c(C)c1Cc1c(F)cccc1Cl do in these assays?
NR3A LBD binder: -1; PREPL inhibitor: -9; CHOP inhibitor: 8; T cruzi repl: 7; CSC inhib: -10

What do the screens show for `COc1ccc(CCN2C(=O)CSC2=Nc2ccc(C(C)C)cc2)cc1OC`?
NR3A LBD binder: -1; PREPL inhibitor: 4; CHOP inhibitor: 55; T cruzi repl: 18; Beta apoptosis: 32; CSC inhib: 13

What do the screens show for `COc1ccc(C2NCCc3cc(OC)c(OC)cc32)cc1OC` (centres undefined)?
NR3A LBD binder: 0; PREPL inhibitor: -3; CHOP inhibitor: 40; T cruzi repl: 5; Beta apoptosis: -5; CSC inhib: -16

What do the screens show for `CCCn1c(SCc2nc3sc(C)c(C)c3c(=O)[nH]2)nc2ccccc2c1=O`?
NR3A LBD binder: 0; PREPL inhibitor: -4; CHOP inhibitor: 106*; T cruzi repl: -2; Beta apoptosis: -2; CSC inhib: 33; CHOP confirm: 24

Results for CN1CCN(C(=O)C2=C[C@H](c3ccccc3)C[C@H](OCc3ccc(CO)cc3)O2)CC1 ?
NR3A LBD binder: 0; PREPL inhibitor: 24; CHOP inhibitor: 7; T cruzi repl: -1; Beta apoptosis: -3; CSC inhib: -12

How did Cc1cc(NC(=O)CCc2ccccc2)c([N+](=O)[O-])cc1C do in these assays?
NR3A LBD binder: 0; PREPL inhibitor: 11; CHOP inhibitor: 17; T cruzi repl: 2; Beta apoptosis: -13; CSC inhib: 0

What do the screens show for `CN1CC(c2ccccc2)C2(SC(=S)N(Cc3ccco3)C2=O)C12C(=O)Nc1ccccc12` (centres undefined)?
NR3A LBD binder: 0; PREPL inhibitor: 5; CHOP inhibitor: 101*; T cruzi repl: 41; Beta apoptosis: 4; CSC inhib: 104*; CHOP confirm: 84*

How did O=C(Nc1cccc(-c2nn[nH]n2)c1)c1csc2c1CCCC2 do in these assays?
NR3A LBD binder: 5; PREPL inhibitor: 1; T cruzi repl: 2; Beta apoptosis: -4; CSC inhib: -3

How did CCOC(=O)c1c(C)sc2c1N(C(=O)CCl)c1cc(Cl)ccc1S2 do in these assays?
NR3A LBD binder: 1; PREPL inhibitor: 8; T cruzi repl: 27; Beta apoptosis: 0; CSC inhib: 130*; CHOP confirm: -24

What do the screens show for `O=C(CSc1ccc(Br)cc1)Nc1ccc(N2CCOCC2)cc1`?
NR3A LBD binder: 1; PREPL inhibitor: 21; T cruzi repl: 0; Beta apoptosis: 6

How did CCOC(=O)c1oc2ccc(S(=O)(=O)n3nc(-c4ccc(C)cc4)cc3N)cc2c1C do in these assays?
NR3A LBD binder: 0; PREPL inhibitor: -16; CHOP inhibitor: 97*; T cruzi repl: 29; Beta apoptosis: -1; CSC inhib: 42; CHOP confirm: 56

What do the screens show for `CCc1ccc(CN/C=C/C(=O)c2ccc(Br)cc2)cc1`?
NR3A LBD binder: -11; PREPL inhibitor: -4; CHOP inhibitor: 104*; T cruzi repl: 23; Beta apoptosis: -4; CSC inhib: 2; CHOP confirm: -26
